Laboratory results reported in ChEMBL document CHEMBL3351863, “Optimization of 2-phenyl-pyrimidine-4-carboxamides towards potent, orally bioavailable and selective P2Y(12) antagonists for inhibition of platelet aggregation” (Bioorg Med Chem Lett, 2014).
Activity calls are given as the source filed them. The rule behind the calls is not given here.

Experiments:
[1] = Solubility in basic pH; format: physicochemical
Platelet [2] = assay: Inhibition of ADP-induced platelet aggregation in human platelet rich plasma assessed as remaining activity at 500 nM by in-vitro light transmission aggregometry assay; format: functional
Summary of the method: (§1)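 Light transmission aggregometry in human platelet-rich plasma; compound incubated, aggregation triggered with 3 µM ADP; remaining activity (RA) recorded at a single compound level (1000, 500 or 100 nM).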

Liver microsome [3] = assay: Metabolic stability assay in rat liver microsomes assessed as parent drug disappearance at 1 uM after 20 mins by HPLC and mass spectrometry method; format: ADME
[4] = Solubility in neutral pH; format: physicochemical
Cytochrome P450 2C9 = Cytochrome P450 2C9 (Homo sapiens, UniProt P11712); assay: Inhibition of CYP2C9 in human liver microsomes assessed as reduction in diclofenac 4'-hydroxylation; format: ADME
Liver microsome [5] = assay: Metabolic stability assay in human liver microsomes assessed as parent drug disappearance at 1 uM after 20 mins by HPLC and mass spectrometry method; format: ADME
Cytochrome P450 2D6 = Cytochrome P450 2D6 (Homo sapiens, UniProt P10635); assay: Inhibition of CYP2D6 in human liver microsomes assessed as reduction in dextromethorphan-O demethylation; format: ADME
Rattus norvegicus [6] = assay: (§2) Cmax in Wistar rat at 10 mg/kg, po; format: ADME, organism-based; set-up: dose 10 mg/kg, route oral; settings: in vivo, BLD = below limit of detection
Summary of the method: (§3)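 Rats dosed by iv infusion at 1 mg/kg (n = 2) or orally at 10 mg/kg (n = 3); plasma levels measured, limit of quantification ca. 1 ng/mL.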

Rattus norvegicus [7] = assay: AUC in Wistar rat at 10 mg/kg, po; format: ADME, organism-based, Plasma; set-up: dose 10 mg/kg, route oral; settings: in vivo; summary of the method: as §3
Cytochrome P450 3A4 [8] = target: T1, Cytochrome P450 3A4 (Homo sapiens, UniProt P08684); assay: Inhibition of CYP3A4 in human liver microsomes assessed as reduction in midazolam 1'-hydroxylation; format: ADME
Platelet [9] = assay: Inhibition of ADP-induced platelet aggregation in human platelet rich plasma by in-vitro light transmission aggregometry assay; format: functional; settings: Homo sapiens, Platelet, Plasma
Summary of the method: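 Human platelet-rich plasma incubated with compound, aggregation induced by 3 µM ADP and read by light transmission aggregometry; IC₅₀ derived from concentration–response curve.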

Platelet [10] = assay: Inhibition of ADP-induced platelet aggregation in human platelet rich plasma assessed as remaining activity at 100 nM by in-vitro light transmission aggregometry assay; format: functional; summary of the method: as §1
[11] = target: Voltage-gated inwardly rectifying potassium channel KCNH2 (Homo sapiens, UniProt Q12809); assay: Inhibition of human ERG expressed in HEK cells by patch-clamp assay; format: cell-based; settings: hek293
[12] = Potency shift, ratio of IC50 for inhibition of ADP-induced platelet aggregation in human platelet rich plasma to IC50 for displacement of [3H]-2-methyl-thio-adenosine 5'-diphosphate from human recombinant P2Y12 expressed in CHO cell membranes
Cytochrome P450 3A4 [13] = target: T1, Cytochrome P450 3A4; assay: Inhibition of CYP3A4 in human liver microsomes assessed as reduction in testosterone 6beta-hydroxylation; format: ADME
[14] = target: P2Y purinoceptor 1 (Homo sapiens) (UniProt P47900); assay: Antagonist activity against P2Y1 (unknown origin) assessed as inhibition of agonist binding up to 10 uM
[15] = target: P2Y purinoceptor 2 (Homo sapiens) (UniProt P41231); assay: Antagonist activity against P2Y2 (unknown origin) assessed as inhibition of agonist binding up to 10 uM
[16] = target: P2Y purinoceptor 6 (Homo sapiens) (UniProt Q15077); assay: Antagonist activity against P2Y6 (unknown origin) assessed as inhibition of agonist binding up to 10 uM
[17] = target: T2, P2X purinoceptor 2 (Homo sapiens) (UniProt Q9UBL9); assay: Antagonist activity against P2X2 (unknown origin)
T2 sequence (whole entry): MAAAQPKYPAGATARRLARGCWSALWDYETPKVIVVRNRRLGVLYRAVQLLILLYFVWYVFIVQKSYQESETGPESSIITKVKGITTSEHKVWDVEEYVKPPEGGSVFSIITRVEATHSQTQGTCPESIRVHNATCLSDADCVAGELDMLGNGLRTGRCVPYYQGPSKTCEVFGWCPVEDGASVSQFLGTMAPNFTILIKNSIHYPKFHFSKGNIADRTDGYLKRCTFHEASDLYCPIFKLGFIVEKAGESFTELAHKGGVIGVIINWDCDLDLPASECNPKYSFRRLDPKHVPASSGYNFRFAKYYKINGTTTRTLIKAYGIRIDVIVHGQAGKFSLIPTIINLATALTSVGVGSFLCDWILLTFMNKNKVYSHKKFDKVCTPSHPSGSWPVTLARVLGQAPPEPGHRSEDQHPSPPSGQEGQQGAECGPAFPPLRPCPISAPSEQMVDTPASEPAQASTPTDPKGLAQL

[18] = target: T3, P2X purinoceptor 4 (Homo sapiens) (UniProt Q99571); assay: Antagonist activity against P2X4 (unknown origin)
T3 sequence (whole entry): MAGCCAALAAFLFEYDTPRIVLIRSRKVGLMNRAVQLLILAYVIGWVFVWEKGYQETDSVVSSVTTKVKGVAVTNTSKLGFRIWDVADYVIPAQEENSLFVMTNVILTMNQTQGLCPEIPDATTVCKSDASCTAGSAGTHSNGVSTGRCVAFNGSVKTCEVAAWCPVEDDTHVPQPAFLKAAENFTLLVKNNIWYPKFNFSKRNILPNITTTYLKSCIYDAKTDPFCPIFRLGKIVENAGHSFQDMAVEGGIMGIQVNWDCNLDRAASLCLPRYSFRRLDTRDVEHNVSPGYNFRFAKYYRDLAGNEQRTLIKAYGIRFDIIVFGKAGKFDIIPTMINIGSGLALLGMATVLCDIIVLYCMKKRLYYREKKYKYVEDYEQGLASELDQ

[19] = target: T4, P2X purinoceptor 7 (Homo sapiens) (UniProt Q99572); assay: Antagonist activity against P2X7 (unknown origin)
T4 sequence (whole entry): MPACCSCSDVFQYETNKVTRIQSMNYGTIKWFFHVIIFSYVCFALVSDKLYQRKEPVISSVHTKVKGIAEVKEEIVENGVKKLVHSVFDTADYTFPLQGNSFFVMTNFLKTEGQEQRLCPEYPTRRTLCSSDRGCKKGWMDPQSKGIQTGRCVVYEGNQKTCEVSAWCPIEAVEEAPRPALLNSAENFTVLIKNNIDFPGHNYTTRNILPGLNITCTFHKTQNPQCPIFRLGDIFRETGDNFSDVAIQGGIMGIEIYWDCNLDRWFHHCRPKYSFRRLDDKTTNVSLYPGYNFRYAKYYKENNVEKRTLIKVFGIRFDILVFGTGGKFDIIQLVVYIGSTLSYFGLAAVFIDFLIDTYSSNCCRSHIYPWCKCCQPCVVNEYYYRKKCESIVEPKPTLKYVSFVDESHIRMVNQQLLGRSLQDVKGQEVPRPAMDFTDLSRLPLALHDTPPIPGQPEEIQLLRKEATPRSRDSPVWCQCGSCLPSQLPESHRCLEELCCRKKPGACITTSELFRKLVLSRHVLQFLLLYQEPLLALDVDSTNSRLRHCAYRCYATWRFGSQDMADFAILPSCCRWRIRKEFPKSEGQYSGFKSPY

[20] = target: T5, P2X purinoceptor 3 (Homo sapiens) (UniProt P56373); assay: Antagonist activity against P2X3 (unknown origin)
T5 sequence (whole entry): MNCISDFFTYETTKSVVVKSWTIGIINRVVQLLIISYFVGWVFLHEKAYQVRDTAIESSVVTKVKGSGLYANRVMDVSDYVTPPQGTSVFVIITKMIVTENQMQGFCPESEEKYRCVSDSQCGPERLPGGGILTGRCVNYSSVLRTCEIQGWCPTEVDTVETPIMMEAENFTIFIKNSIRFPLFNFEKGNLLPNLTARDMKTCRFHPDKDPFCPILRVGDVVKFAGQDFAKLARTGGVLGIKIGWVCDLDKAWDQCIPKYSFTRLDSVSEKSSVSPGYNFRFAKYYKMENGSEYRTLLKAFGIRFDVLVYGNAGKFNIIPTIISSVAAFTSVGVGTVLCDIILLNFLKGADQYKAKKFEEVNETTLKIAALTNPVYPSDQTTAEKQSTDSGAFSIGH

[21] = target: T6, P2Y purinoceptor 11 (Homo sapiens) (UniProt Q96G91); assay: Antagonist activity against P2Y11 (unknown origin) assessed as inhibition of agonist binding up to 10 uM
T6 sequence (whole entry): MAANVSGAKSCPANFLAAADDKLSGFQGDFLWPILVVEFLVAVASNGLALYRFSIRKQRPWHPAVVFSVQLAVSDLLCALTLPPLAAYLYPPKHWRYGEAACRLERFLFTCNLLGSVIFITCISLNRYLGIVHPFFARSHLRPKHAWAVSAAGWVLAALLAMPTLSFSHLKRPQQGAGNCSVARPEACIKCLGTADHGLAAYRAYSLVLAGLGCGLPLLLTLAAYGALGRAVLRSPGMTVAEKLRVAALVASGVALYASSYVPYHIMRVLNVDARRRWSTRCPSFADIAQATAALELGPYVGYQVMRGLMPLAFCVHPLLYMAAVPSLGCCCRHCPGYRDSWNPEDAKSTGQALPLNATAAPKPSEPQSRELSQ

[22] = target: T7, P2X purinoceptor 1 (Homo sapiens) (UniProt P51575); assay: Antagonist activity against P2X1 (unknown origin)
T7 sequence (whole entry): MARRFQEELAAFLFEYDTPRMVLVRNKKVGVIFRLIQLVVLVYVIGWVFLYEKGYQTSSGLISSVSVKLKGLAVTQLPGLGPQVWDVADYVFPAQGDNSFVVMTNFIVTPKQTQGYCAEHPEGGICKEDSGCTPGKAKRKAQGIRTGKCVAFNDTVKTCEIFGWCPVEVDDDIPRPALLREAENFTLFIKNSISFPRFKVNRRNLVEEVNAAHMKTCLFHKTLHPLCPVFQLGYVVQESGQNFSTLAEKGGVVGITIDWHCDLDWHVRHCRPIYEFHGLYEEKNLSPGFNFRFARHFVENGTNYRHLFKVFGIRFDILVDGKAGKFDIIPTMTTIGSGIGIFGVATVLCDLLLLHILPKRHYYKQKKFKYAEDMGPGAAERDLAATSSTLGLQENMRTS

[23] = target: P2Y purinoceptor 4 (Homo sapiens) (UniProt P51582); assay: Antagonist activity against P2Y4 (unknown origin) assessed as inhibition of agonist binding up to 10 uM
[24] = target: T8, P2Y purinoceptor 13 (Homo sapiens) (UniProt Q9BPV8); assay: Antagonist activity against P2Y13 (unknown origin) assessed as inhibition of agonist binding up to 10 uM
T8 sequence (whole entry): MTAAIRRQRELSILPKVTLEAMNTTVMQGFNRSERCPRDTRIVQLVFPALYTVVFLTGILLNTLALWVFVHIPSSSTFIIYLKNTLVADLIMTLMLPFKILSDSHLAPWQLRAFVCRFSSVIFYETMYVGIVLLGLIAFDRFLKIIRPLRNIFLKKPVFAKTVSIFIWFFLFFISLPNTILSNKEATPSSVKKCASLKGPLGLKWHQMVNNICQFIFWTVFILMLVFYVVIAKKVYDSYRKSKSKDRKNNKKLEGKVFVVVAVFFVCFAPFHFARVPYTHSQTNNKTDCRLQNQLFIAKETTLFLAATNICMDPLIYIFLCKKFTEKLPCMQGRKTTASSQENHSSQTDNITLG

[25] = as §2; format: ADME, organism-based; set-up: dose 10 mg/kg, route oral; settings: Wistar, in vivo; summary of the method: as §3
Rattus norvegicus [26] = assay: Oral bioavailability in Wistar rat at 10 mg/kg; format: ADME, organism-based; settings: in vivo; summary of the method: as §3
[27] = Volume of distribution at steady state in Wistar rat at 1 mg/kg, iv or 10 mg/kg, po; format: ADME, organism-based; settings: in vivo, read-out: Vdss; summary of the method: as §3
[28] = Half life in Wistar rat at 1 mg/kg, iv or 10 mg/kg, po; format: ADME, organism-based; settings: in vivo; summary of the method: as §3
[29] = Protein binding in human plasma; format: ADME, cell-free; settings: read-out: PPB (converted)
P2Y purinoceptor 12 = P2Y purinoceptor 12 (Homo sapiens, UniProt Q9H244); assay: Displacement of [3H]-2-methyl-thio-adenosine 5'-diphosphate from human recombinant P2Y12 expressed in CHO cell membranes by scintillation counting method
Summary of the method: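 CHO cells expressing recombinant P2Y₁₂ receptors, incubated with tritium-labeled 2-methyl-thio-adenosine 5'-diphosphate plus test compound; IC₅₀ from displacement curves, each point in triplicate; reference compound run with every compound set, and set re-analyzed if its IC₅₀ fell outside pre-set 95% confidence interval.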

T1 sequence (P08684 whole entry): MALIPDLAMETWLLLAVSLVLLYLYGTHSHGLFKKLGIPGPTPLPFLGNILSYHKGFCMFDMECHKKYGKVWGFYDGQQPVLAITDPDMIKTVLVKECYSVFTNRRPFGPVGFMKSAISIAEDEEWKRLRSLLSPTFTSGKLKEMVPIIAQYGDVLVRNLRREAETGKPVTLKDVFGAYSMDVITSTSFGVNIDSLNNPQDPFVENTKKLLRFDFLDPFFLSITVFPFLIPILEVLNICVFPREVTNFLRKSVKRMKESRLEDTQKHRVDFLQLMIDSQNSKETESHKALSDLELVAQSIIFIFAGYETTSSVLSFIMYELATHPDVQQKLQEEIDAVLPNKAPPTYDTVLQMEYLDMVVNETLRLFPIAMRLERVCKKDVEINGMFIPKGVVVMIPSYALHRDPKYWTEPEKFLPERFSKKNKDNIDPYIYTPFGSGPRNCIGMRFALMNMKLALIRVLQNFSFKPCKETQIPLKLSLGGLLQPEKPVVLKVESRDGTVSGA
Sequence of Cytochrome P450 2C9 (P11712 whole entry): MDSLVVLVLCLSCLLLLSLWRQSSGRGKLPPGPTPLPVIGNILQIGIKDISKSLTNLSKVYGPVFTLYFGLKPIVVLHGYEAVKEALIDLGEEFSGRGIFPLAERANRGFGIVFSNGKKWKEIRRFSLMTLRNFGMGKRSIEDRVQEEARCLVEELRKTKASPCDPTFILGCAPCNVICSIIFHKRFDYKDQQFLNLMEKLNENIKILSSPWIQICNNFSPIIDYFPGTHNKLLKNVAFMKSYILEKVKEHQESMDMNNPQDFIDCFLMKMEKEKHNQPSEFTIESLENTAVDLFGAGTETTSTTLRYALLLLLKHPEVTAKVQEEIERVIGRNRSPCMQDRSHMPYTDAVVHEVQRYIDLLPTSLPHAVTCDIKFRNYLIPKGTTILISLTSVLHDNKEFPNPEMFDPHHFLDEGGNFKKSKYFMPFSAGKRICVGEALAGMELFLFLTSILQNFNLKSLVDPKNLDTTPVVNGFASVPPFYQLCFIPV
Sequence of Cytochrome P450 2D6 (P10635 whole entry): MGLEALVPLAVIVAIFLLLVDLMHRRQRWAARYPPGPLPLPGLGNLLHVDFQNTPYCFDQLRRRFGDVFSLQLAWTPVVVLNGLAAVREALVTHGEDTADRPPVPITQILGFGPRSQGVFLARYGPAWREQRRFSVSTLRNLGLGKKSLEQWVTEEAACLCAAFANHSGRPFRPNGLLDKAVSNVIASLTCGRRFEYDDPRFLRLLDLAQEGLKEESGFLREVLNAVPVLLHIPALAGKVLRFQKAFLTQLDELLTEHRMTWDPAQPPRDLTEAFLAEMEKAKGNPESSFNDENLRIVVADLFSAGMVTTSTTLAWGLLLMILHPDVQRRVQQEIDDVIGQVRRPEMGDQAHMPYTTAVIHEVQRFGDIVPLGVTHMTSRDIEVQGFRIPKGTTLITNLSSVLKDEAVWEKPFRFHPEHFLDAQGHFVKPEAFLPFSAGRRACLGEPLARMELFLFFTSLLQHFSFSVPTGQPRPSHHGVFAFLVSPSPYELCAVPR
Sequence of Voltage-gated inwardly rectifying potassium channel KCNH2 (Q12809 whole entry): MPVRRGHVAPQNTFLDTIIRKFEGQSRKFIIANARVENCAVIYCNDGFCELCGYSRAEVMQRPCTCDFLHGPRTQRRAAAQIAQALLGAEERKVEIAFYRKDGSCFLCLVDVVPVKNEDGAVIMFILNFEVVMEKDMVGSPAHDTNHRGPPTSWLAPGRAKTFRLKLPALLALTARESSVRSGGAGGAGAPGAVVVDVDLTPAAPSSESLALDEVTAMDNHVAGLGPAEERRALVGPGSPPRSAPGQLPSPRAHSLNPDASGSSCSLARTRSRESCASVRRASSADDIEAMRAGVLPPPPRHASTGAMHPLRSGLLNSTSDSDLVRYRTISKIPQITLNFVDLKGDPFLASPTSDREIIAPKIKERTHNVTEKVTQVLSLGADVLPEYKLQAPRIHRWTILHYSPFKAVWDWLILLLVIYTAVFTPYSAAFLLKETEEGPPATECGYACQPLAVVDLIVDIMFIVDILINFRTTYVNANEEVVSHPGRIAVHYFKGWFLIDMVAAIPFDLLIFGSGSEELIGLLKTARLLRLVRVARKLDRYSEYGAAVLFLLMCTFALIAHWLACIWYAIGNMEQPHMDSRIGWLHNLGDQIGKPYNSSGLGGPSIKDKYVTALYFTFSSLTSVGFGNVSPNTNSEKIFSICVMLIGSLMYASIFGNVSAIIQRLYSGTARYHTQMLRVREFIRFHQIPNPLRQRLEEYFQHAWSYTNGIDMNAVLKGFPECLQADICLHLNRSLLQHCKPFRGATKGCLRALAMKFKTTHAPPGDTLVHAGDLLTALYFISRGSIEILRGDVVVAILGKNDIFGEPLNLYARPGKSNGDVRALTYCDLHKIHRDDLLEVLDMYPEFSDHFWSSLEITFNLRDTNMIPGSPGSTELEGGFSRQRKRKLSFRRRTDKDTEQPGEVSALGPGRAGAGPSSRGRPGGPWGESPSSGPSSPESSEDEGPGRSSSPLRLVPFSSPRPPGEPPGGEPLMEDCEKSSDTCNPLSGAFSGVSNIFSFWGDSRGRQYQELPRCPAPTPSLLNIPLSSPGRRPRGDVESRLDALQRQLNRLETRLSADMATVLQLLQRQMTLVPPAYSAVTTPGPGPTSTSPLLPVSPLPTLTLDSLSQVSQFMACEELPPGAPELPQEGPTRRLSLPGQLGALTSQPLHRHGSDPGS
Sequence of P2Y purinoceptor 12 (Q9H244 whole entry): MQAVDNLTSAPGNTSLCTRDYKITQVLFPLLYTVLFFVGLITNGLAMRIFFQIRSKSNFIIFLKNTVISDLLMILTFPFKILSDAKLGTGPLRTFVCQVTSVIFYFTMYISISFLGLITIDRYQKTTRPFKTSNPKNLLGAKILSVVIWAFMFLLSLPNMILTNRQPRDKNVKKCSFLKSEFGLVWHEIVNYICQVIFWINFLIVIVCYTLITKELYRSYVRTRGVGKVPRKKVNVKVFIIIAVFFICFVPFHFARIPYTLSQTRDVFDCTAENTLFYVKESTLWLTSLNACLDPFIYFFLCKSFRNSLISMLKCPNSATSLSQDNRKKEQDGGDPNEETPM
Sequence of P2Y purinoceptor 6 (Homo sapiens) (Q15077 whole entry): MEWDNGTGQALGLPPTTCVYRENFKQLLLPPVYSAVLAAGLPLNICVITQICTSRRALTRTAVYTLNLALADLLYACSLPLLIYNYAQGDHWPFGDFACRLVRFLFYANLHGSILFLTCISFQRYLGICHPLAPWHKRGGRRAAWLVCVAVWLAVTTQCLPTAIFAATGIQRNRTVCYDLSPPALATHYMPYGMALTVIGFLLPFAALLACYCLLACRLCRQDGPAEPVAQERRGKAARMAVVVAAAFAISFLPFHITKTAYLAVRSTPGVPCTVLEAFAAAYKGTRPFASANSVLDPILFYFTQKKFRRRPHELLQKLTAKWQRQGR
Sequence of P2Y purinoceptor 4 (Homo sapiens) (P51582 whole entry): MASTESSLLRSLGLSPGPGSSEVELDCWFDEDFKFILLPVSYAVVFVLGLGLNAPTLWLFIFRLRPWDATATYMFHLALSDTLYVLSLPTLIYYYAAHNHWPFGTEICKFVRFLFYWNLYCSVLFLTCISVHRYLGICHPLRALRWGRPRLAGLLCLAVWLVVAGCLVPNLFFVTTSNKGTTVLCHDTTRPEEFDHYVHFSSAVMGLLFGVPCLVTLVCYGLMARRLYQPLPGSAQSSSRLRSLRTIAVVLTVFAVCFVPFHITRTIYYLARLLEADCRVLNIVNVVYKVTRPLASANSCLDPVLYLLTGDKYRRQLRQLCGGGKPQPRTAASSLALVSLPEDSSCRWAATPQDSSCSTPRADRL
Sequence of P2Y purinoceptor 1 (Homo sapiens) (P47900 whole entry): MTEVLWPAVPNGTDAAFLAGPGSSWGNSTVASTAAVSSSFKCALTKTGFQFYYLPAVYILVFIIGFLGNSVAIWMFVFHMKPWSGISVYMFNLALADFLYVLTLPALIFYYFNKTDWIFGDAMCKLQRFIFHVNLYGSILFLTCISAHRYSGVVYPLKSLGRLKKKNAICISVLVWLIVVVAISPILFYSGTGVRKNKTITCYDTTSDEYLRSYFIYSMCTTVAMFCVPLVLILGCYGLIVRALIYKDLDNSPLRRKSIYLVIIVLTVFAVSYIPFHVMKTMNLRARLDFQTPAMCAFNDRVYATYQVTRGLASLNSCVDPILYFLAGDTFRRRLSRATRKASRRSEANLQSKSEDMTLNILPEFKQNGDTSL
Sequence of P2Y purinoceptor 2 (Homo sapiens) (P41231 whole entry): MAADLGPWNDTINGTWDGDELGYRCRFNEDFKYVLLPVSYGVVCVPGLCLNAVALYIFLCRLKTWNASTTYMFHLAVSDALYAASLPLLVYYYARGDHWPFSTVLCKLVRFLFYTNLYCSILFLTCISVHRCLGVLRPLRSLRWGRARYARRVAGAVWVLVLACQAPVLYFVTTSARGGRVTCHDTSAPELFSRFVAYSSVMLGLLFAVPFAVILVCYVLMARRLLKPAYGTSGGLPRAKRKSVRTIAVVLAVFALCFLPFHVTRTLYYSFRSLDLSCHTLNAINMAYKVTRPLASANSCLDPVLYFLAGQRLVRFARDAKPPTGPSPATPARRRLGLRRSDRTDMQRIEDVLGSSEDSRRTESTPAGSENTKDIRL

SMILES	solubility [1]	Activity (Platelet [2])	Stability (Liver microsome [3])	solubility [4]	inhibition (INH) (Cytochrome P450 2C9)	Stability (Liver microsome [5])	inhibition (INH) (Cytochrome P450 2D6)	inhibition (INH) (Cytochrome P450 3A4 [8])	IC50 (Platelet [9])	Activity (Platelet [10])	inhibition (INH) [11]	Ratio IC50 [12]	inhibition (INH) (Cytochrome P450 3A4 [13])	also measured
CCOC(=O)N1CCN(C(=O)[C@H](CCC(=O)O)NC(=O)c2cc(-c3ccc[n+]([O-])c3)nc(-c3ccccc3)n2)CC1	soluble	<30%	Stable	soluble	Not Active	Stable	Not Active	Not Active	126 nM	<70%	Not Active	0.98	Not Active	Cmax (Rattus norvegicus [6]): BLD; AUC (Rattus norvegicus [7]; BLD = below limit of detection): BLD
CCCCOC(=O)N1CCN(C(=O)[C@H](CCC(=O)O)NC(=O)c2cc([C@H]3C[C@@H]3COC)nc(-c3ccccc3)n2)CC1														inhibition [14]: inactive; inhibition [15]: inactive; inhibition [16]: inactive; inhibition [17]: inactive; inhibition [18]: inactive; inhibition [19]: inactive; inhibition [20]: inactive; inhibition [21]: inactive; inhibition [22]: inactive; inhibition [23]: inactive; inhibition [24]: inactive
CCOC(=O)N1CCN(C(=O)[C@H](CCC(=O)O)NC(=O)c2cc(NCCO)nc(-c3ccccc3)n2)CC1	soluble	<30%	Stable	soluble	Not Active	Stable	Not Active	Not Active	114 nM	<70%	Not Active	0.67	Not Active	Cmax [25]: 17.5 nM; F (Rattus norvegicus [26]): 3%; Vd [27]: 1 L/kg; AUC (Rattus norvegicus [7]): 8.44 nM·h; half-life [28]: 12 min; fraction unbound [29]: 0.135; IC50 (P2Y purinoceptor 12): 169 nM
